Data: ChEMBL document CHEMBL3352265, “Potentially bioactive organotin(IV) compounds: synthesis, characterization, in vitro bioactivities and interaction with SS-DNA” (Eur J Med Chem, 2014)
Converted amounts (≈) assume the structure as drawn. The source made the active and inactive calls. The rule behind the calls is not given here.

Experiments:
[1] = test system: Artemia salina; assay: Cytotoxicity in brine shrimp assessed as mortality after 24 hrs; assay type: functional
[2] = test system: Aspergillus niger; assay: Antifungal activity against Aspergillus niger FCBP 0198 at 40 mg/mL after 7 days by disc diffusion method; assay type: functional
In short: (§1)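 Disc diffusion on SDA. Fungi cultured at 28 °C for 24 h. 4 mm discs received compound at 40 mg/mL stock in DMSO. DMSO served as negative control, terbinafine as positive control. Plates incubated at 28 °C for 7 days. Growth diameter (mm) measured and inhibition calculated against the negative control. MIC taken as the lowest concentration with no growth.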

[3] = test system: Aspergillus fumigatus; assay: Antifungal activity against Aspergillus fumigatus FCBP 66 at 40 mg/mL after 7 days by disc diffusion method; assay type: functional; in short: as §1
[4] = test system: Aspergillus flavus; assay: Antifungal activity against Aspergillus flavus FCBP 0064 at 40 mg/mL after 7 days by disc diffusion method; assay type: functional; in short: as §1
[5] = test system: Mucor; assay: Antifungal activity against Mucor FCBP 0400 at 40 mg/mL after 7 days by disc diffusion method; assay type: functional; in short: as §1
[6] = test system: Escherichia coli; assay: Antibacterial activity against Escherichia coli ATCC 15224 at 40 mg/mL after 24 hrs by disc diffusion method; assay type: functional
In short: (§2)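 Disc diffusion. Strains grown in nutrient broth at 37 °C for 24 h. 1% culture (about 10^6 CFU/mL) mixed into nutrient agar at 45 °C and poured. 4 mm paper discs received compound at 40 mg/mL stock in DMSO; final concentrations tested were […]. DMSO served as negative control, roxithromycin and cefixime as positive controls. Triplicate plates incubated at 37 °C for 24 h. Complete-inhibition zone diameter (mm) recorded as the mean of 3.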

[7] = test system: Staphylococcus aureus; assay: Antibacterial activity against Staphylococcus aureus ATCC 6538 at 40 mg/mL after 24 hrs by disc diffusion method; assay type: functional; in short: as §2
[8] = test system: Klebsiella aerogenes; assay: Antibacterial activity against Enterobacter aerogenes ATCC 13048 at 40 mg/mL after 24 hrs by disc diffusion method; assay type: functional; in short: as §2
[9] = test system: Salmonella typhimurium; assay: Antibacterial activity against Salmonella typhimurium ATCC 14028 at 40 mg/mL after 24 hrs by disc diffusion method; assay type: functional; settings: for inhibition zone (IZ): Salmonella enterica subsp. enterica serovar Typhimurium; in short: as §2
[10] = test system: Bordetella bronchiseptica; assay: Antibacterial activity against Bordetella bronchiseptica ATCC 4617 at 40 mg/mL after 24 hrs by disc diffusion method; assay type: functional; in short: as §2
[11] = test system: Bacillus spizizenii; assay: Antibacterial activity against Bacillus subtilis ATCC 6633 at 40 mg/mL after 24 hrs by disc diffusion method; assay type: functional; in short: as §2
[12] = test system: Escherichia coli; assay: Antibacterial activity against Escherichia coli ATCC 15224 after 18 hrs by microdilution method; assay type: functional
In short: (§3)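 Broth microdilution. Twofold dilutions in culture broth at […]. Each well inoculated with bacterial suspension (10^8 CFU/mL, about 10^5 CFU/well). Sterility control and growth control (broth plus DMSO) included. Incubated at 36 °C for 18 h, in triplicate. MIC taken as the lowest concentration inhibiting growth, given in micrograms per mL.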

[13] = test system: Salmonella typhimurium; assay: Antibacterial activity against Salmonella typhimurium ATCC 14028 after 18 hrs by microdilution method; assay type: functional; settings: Salmonella enterica subsp. enterica serovar Typhimurium; in short: as §3
[14] = test system: Bacillus spizizenii; assay: Antibacterial activity against Bacillus subtilis ATCC 6633 after 18 hrs by microdilution method; assay type: functional; in short: as §3
[15] = test system: Agrobacterium tumefaciens; assay: Antitumor activity against Agrobacterium tumefaciens -induced tumor at 1000 ug/ml after 21 days by potato disc bioassay technique; assay type: functional
In short: (§4)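 Potato disc assay with 48 h culture of A. tumefaciens At-10. Inoculum contained compound at […]. Red-skinned potatoes sterilized in 0.1% HgCl2; 8 mm × 4 mm discs placed ten per 1.5% agar plate, […] each. Incubated at 28 °C in the dark for 21 days, in triplicate. Discs stained with Lugol's and tumors counted. Percent inhibition calculated against the negative control.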

[16] = test system: Agrobacterium tumefaciens; assay: Antitumor activity against Agrobacterium tumefaciens -induced tumor at 100 ug/ml after 21 days by potato disc bioassay technique; assay type: functional; in short: as §4
[17] = test system: Agrobacterium tumefaciens; assay: Antitumor activity against Agrobacterium tumefaciens -induced tumor at 10 ug/ml after 21 days by potato disc bioassay technique; assay type: functional; in short: as §4
[18] = test system: Klebsiella aerogenes; assay: Antibacterial activity against Enterobacter aerogenes ATCC 13048 after 18 hrs by microdilution method; assay type: functional, organism-based; in short: as §3
[19] = test system: Bordetella bronchiseptica; assay: Antibacterial activity against Bordetella bronchiseptica ATCC 4617 after 18 hrs by microdilution method; assay type: functional; in short: as §3
[20] = test system: Aspergillus niger; assay: Antifungal activity against Aspergillus niger FCBP 0198 after 7 days by disc diffusion method; assay type: functional, organism-based; in short: as §1
[21] = test system: Aspergillus fumigatus; assay: Antifungal activity against Aspergillus fumigatus FCBP 66 after 7 days by disc diffusion method; assay type: functional, organism-based; in short: as §1
[22] = test system: Aspergillus flavus; assay: Antifungal activity against Aspergillus flavus FCBP 0064 after 7 days by disc diffusion method; assay type: functional, organism-based; in short: as §1
[23] = test system: Mucor; assay: Antifungal activity against Mucor FCBP 0400 at 40 mg/mL by disc diffusion method; assay type: functional, organism-based; in short: as §1
[24] = test system: Escherichia coli; assay: Induction of Escherichia coli pBR322 DNA damage assessed as open circular form at 1000 ug/ml after 60 mins by gel electrophoresis
[25] = test system: Escherichia coli; assay: Induction of Escherichia coli pBR322 DNA damage assessed as open circular form at 100 ug/ml after 60 mins by gel electrophoresis
[26] = test system: Escherichia coli; assay: Induction of Escherichia coli pBR322 DNA damage assessed as open circular form at 10 ug/ml after 60 mins by gel electrophoresis
[27] = test system: Escherichia coli; assay: Induction of Escherichia coli pBR322 DNA damage assessed as open circular form at 1 ug/ml after 60 mins by gel electrophoresis

**Q.** How did the LC50 ([1]; read-out: LD50 (the source's name)) turn out when `COc1cccc2c1C(=O)c1c(O)c3c(c(O)c1C2=O)C[C@@](O)(C(=O)CO)C[C@@H]3O[C@H]1C[C@H](N)[C@H](O)[C@H](C)O1` [DOXORUBICIN] was run?
**A.** Its LC50 is 0.434 µg/mL (≈ 0.798 µM).

**Q.** How did the zone of inhibition at 40000 µg/mL ([2]; FCBP 0198, 168 h, read-out: DIZ) turn out when `CN(C/C=C/C#CC(C)(C)C)Cc1cccc2ccccc12` [TERBINAFINE] was run?
**A.** Its zone of inhibition at 40000 µg/mL is 35 mm.

**Q.** And the zone of inhibition at 40000 µg/mL ([3]; FCBP 66, 168 h, read-out: DIZ)?
**A.** The zone of inhibition at 40000 µg/mL was 35 mm.

**Q.** What about the zone of inhibition at 40000 µg/mL ([4]; FCBP 0064, 168 h, read-out: DIZ) of the same compound?
**A.** The zone of inhibition at 40000 µg/mL was 35 mm.

**Q.** And the zone of inhibition at 40000 µg/mL ([5]; FCBP 0400, 168 h, read-out: DIZ)?
**A.** The zone of inhibition at 40000 µg/mL was 32 mm.

**Q.** “Dioctylstannanediyl bis(4-(2-methoxyphenylamino)-4-oxobutanoate)” was tested. Which inhibition zone (IZ) [6] did it give?
**A.** Its inhibition zone (IZ) is 10 mm.

**Q.** And the inhibition zone (IZ) [7]?
**A.** Its inhibition zone (IZ) is 0 mm.

**Q.** And the inhibition zone (IZ) [8]?
**A.** The inhibition zone (IZ) was 0 mm.

**Q.** And the inhibition zone (IZ) [9]?
**A.** Its inhibition zone (IZ) is 12 mm.

**Q.** And the inhibition zone (IZ) [10]?
**A.** The inhibition zone (IZ) was 11 mm.

**Q.** What about the inhibition zone (IZ) [11] of the same compound?
**A.** The inhibition zone (IZ) was 9 mm.

**Q.** What about the MIC [12] of the same compound?
**A.** Its MIC is 200 µg/mL.

**Q.** And the MIC [13]?
**A.** Its MIC is 150 µg/mL.

**Q.** And the MIC [14]?
**A.** The MIC was 200 µg/mL.

**Q.** And the inhibition zone (IZ) [2]?
**A.** Its inhibition zone (IZ) is 0 mm.

**Q.** What about the inhibition zone (IZ) [3] of the same compound?
**A.** Its inhibition zone (IZ) is 0 mm.

**Q.** What about the inhibition zone (IZ) [4] of the same compound?
**A.** Its inhibition zone (IZ) is 0 mm.

**Q.** And the inhibition zone (IZ) [5]?
**A.** Its inhibition zone (IZ) is 0 mm.

**Q.** What about the LD50 [1] of the same compound?
**A.** The LD50 was 0.499 µg/mL.

**Q.** And the Activity [15]?
**A.** Its Activity is 65.5%.

**Q.** What about the Activity [16] of the same compound?
**A.** The Activity was 44.9%.

**Q.** What about the Activity [17] of the same compound?
**A.** Its Activity is 31.2%.

**Q.** How did the zone of inhibition at 40000 µg/mL ([6]; ATCC 15224, 24 h, read-out: DIZ) turn out when `CC[C@H]1OC(=O)[C@H](C)[C@@H](O[C@H]2C[C@@](C)(OC)[C@@H](O)[C@H](C)O2)[C@H](C)[C@@H](O[C@@H]2O[C@H](C)C[C@H](N(C)C)[C@H]2O)[C@](C)(O)C[C@@H](C)/C(=N\OCOCCOC)[C@H](C)[C@@H](O)[C@]1(C)O` [ROXITHROMYCIN] was run?
**A.** The zone of inhibition at 40000 µg/mL was 14 mm.

**Q.** And the zone of inhibition at 40000 µg/mL ([7]; ATCC 6538, 24 h, read-out: DIZ)?
**A.** Its zone of inhibition at 40000 µg/mL is 14 mm.

**Q.** And the zone of inhibition at 40000 µg/mL ([8]; ATCC 13048, 24 h, read-out: DIZ)?
**A.** Its zone of inhibition at 40000 µg/mL is 12 mm.

**Q.** And the zone of inhibition at 40000 µg/mL ([9]; Salmonella enterica, ATCC 14028, 24 h, read-out: DIZ)?
**A.** Its zone of inhibition at 40000 µg/mL is 16 mm.

**Q.** And the zone of inhibition at 40000 µg/mL ([10]; ATCC 4617, 24 h, read-out: DIZ)?
**A.** Its zone of inhibition at 40000 µg/mL is 19 mm.

**Q.** What about the zone of inhibition at 40000 µg/mL ([11]; ATCC 6633, 24 h, read-out: DIZ) of the same compound?
**A.** The zone of inhibition at 40000 µg/mL was 10 mm.

**Q.** How did the inhibition zone (IZ) [6] turn out when “N-[(2-methoxyphenyl)]-4-oxo-4-[(triphenylstannyl)oxy]butanamide” was run?
**A.** The inhibition zone (IZ) was 0 mm.

**Q.** And the inhibition zone (IZ) [7]?
**A.** Its inhibition zone (IZ) is 0 mm.

**Q.** What about the inhibition zone (IZ) [8] of the same compound?
**A.** The inhibition zone (IZ) was 11 mm.

**Q.** And the inhibition zone (IZ) [9]?
**A.** The inhibition zone (IZ) was 0 mm.

**Q.** What about the inhibition zone (IZ) [10] of the same compound?
**A.** The inhibition zone (IZ) was 32 mm.

**Q.** What about the inhibition zone (IZ) [11] of the same compound?
**A.** Its inhibition zone (IZ) is 0 mm.

**Q.** What about the MIC [18] of the same compound?
**A.** The MIC was 25 µg/mL.

**Q.** What about the MIC [19] of the same compound?
**A.** Its MIC is 12.5 µg/mL.

**Q.** What about the inhibition zone (IZ) [2] of the same compound?
**A.** The inhibition zone (IZ) was 40 mm.

**Q.** And the inhibition zone (IZ) [3]?
**A.** The inhibition zone (IZ) was 28 mm.

**Q.** What about the inhibition zone (IZ) [4] of the same compound?
**A.** The inhibition zone (IZ) was 26 mm.

**Q.** What about the inhibition zone (IZ) [5] of the same compound?
**A.** Its inhibition zone (IZ) is 23 mm.

**Q.** What about the MIC [20] of the same compound?
**A.** The MIC was 3.12 µg/mL.

**Q.** And the MIC [21]?
**A.** The MIC was 6.25 µg/mL.

**Q.** And the MIC [22]?
**A.** The MIC was 6.25 µg/mL.

**Q.** What about the MIC [23] of the same compound?
**A.** Its MIC is 6.25 µg/mL.

**Q.** And the LD50 [1]?
**A.** Its LD50 is 0.793 µg/mL.

**Q.** What about the Activity [15] of the same compound?
**A.** The Activity was 77.5%.

**Q.** And the Activity [16]?
**A.** Its Activity is 54.9%.

**Q.** And the Activity [17]?
**A.** The Activity was 32.2%.

**Q.** What about the Activity [24] of the same compound?
**A.** Its Activity is “Active”.

**Q.** What about the Activity [25] of the same compound?
**A.** Its Activity is “Active”.

**Q.** What about the Activity [26] of the same compound?
**A.** The Activity was “Active”.

**Q.** What about the Activity [27] of the same compound?
**A.** Its Activity is “Active”.
